Results: ChEMBL document CHEMBL3045677, “Sulfonamide-1,2,4-thiadiazole derivatives as antifungal and antibacterial agents: synthesis, biological evaluation, lipophilicity, and conformational studies” (2010)
Values after ≈ are worked out from the molar mass of the structure shown.

Tests used:
[1] = system: Talaromyces funiculosus; assay: Antifungal activity against Talaromyces funiculosus ATCC 36839 at 28 degC measured after 72 hr by microdilution method; type: functional; settings: ATCC 36839, 72 h
Outline: (§1)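 Fungi were kept on malt agar at 4 °C. Spores were washed off with sterile 0.85% saline containing 0.1% Tween 80 and adjusted to about 1.0×10⁵ per well. Compounds were dissolved in DMSO (1 mg/ml stock) and serially diluted in malt broth with inoculum in 96-well plates, 72 h at 28 °C, for MIC. MFC came from subculture into fresh broth for a further 72 h at 28 °C.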

[2] = system: Aspergillus flavus; assay: Antifungal activity against Aspergillus flavus ATCC 9643 at 28 degC measured after 72 hr by microdilution method; type: functional; settings: ATCC 9643, 72 h; outline: as §1
[3] = system: Listeria monocytogenes; assay: Antibacterial activity against Listeria monocytogenes NCTC 7973 at […] degC measured after 24 hr by microdilution method; type: functional; settings: NCTC 7973, 24 h
Outline: (§2)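 Bacteria suspended in sterile saline at 1.0×10⁵ CFU/ml and added at 1.0×10⁴ CFU per well to LB broth with compound (1 mg/ml) in 96-well plates. Incubated 24 h at […] °C. MIC was the lowest concentration without visible growth under a binocular microscope. OD 655 nm was read against a blank and a positive control.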

[4] = system: Salmonella typhimurium; assay: Antibacterial activity against Salmonella enterica subsp. enterica serovar TyphimuriumATCC 13311 at […] degC measured after 72 hr by microdilution method; type: functional, Salmonella enterica subsp. enterica serovar Typhimurium; settings: ATCC 13311, 72 h
Outline: (§3)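 Bactericidal endpoint: after the 24 h broth microdilution (1.0×10⁴ CFU per well, LB broth, […] °C), wells were serially subcultured into plates of fresh broth and incubated a further 72 h. MBC was the lowest concentration with no visible growth, taken as 99.5% killing of the original inoculum.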

[5] = system: Bacillus cereus; assay: Antibacterial activity against clinical isolate Bacillus cereus at […] degC measured after 24 hr by microdilution method; type: functional; outline: as §2
[6] = system: Escherichia coli; assay: Antibacterial activity against Escherichia coli ATCC 35210 at […] degC measured after 72 hr by microdilution method; type: functional; settings: ATCC 35210, 72 h; outline: as §3
[7] = system: Bacillus cereus; assay: Antibacterial activity against clinical isolate Bacillus cereus at […] degC measured after 72 hr by microdilution method; type: functional; outline: as §3
[8] = system: Trichoderma viride; assay: Antifungal activity against Hypocrea rufa IAM 5061 at 28 degC measured after 72 hr by microdilution method; type: functional; settings: IAM 5061, 72 h; outline: as §1
[9] = system: Salmonella typhimurium; assay: Antibacterial activity against Salmonella enterica subsp. enterica serovar Typhimurium ATCC 13311 at […] degC measured after 24 hr by microdilution method; type: functional; settings: ATCC 13311, 24 h; outline: as §2
[10] = system: Aspergillus versicolor; assay: Antifungal activity against Aspergillus versicolor ATCC 11730 at 28 degC measured after 72 hr by microdilution method; type: functional; settings: ATCC 11730, 72 h; outline: as §1
[11] = system: Proteus mirabilis; assay: Antibacterial activity against Proteus mirabilis at […] degC measured after 72 hr by microdilution method; type: functional; outline: as §3
[12] = system: Pseudomonas aeruginosa; assay: Antibacterial activity against Pseudomonas aeruginosa ATCC 27853 at […] degC measured after 72 hr by microdilution method; type: functional; settings: ATCC 27853, 72 h; outline: as §3
[13] = system: Penicillium ochrochloron; assay: Antifungal activity against Penicillium ochrochloron ATCC 9112 at 28 degC measured after 72 hr by microdilution method; type: functional; settings: ATCC 9112, 72 h; outline: as §1
[14] = system: Aspergillus niger; assay: Antifungal activity against Aspergillus niger ATCC 6275 at 28 degC measured after 72 hr by microdilution method; type: functional; settings: ATCC 6275, 72 h; outline: as §1
[15] = system: Pseudomonas aeruginosa; assay: Antibacterial activity against Pseudomonas aeruginosa ATCC 27853 at […] degC measured after 24 hr by microdilution method; type: functional; settings: ATCC 27853, 24 h; outline: as §2
[16] = system: Aspergillus fumigatus; assay: Antifungal activity against plant isolate Aspergillus fumigatus at 28 degC measured after 72 hr by microdilution method; type: functional; outline: as §1
[17] = system: Staphylococcus aureus; assay: Antibacterial activity against Staphylococcus aureus ATCC 6538 at […] degC measured after 72 hr by microdilution method; type: functional; settings: ATCC 6538, 72 h; outline: as §3
[18] = system: Micrococcus flavus; assay: Antibacterial activity against Micrococcus flavus ATCC 10240 at […] degC measured after 72 hr by microdilution method; type: functional; settings: ATCC 10240, 72 h; outline: as §3
[19] = system: Listeria monocytogenes; assay: Antibacterial activity against Listeria monocytogenes NCTC 7973 at […] degC measured after 72 hr by microdilution method; type: functional; settings: NCTC 7973, 72 h; outline: as §3
[20] = system: Micrococcus flavus; assay: Antibacterial activity against Micrococcus flavus ATCC 10240 at […] degC measured after 24 hr by microdilution method; type: functional; settings: ATCC 10240, 24 h; outline: as §2
[21] = system: Fulvia fulva; assay: Antifungal activity against Passalora fulva TK5318 at 28 degC measured after 72 hr by microdilution method; type: functional; settings: TK5318, 72 h; outline: as §1
[22] = system: Staphylococcus aureus; assay: Antibacterial activity against Staphylococcus aureus ATCC 6538 at […] degC measured after 24 hr by microdilution method; type: functional; settings: ATCC 6538, 24 h; outline: as §2
[23] = system: Escherichia coli; assay: Antibacterial activity against Escherichia coli ATCC 35210 at […] degC measured after 24 hr by microdilution method; type: functional; settings: ATCC 35210, 24 h; outline: as §2
[24] = system: Proteus mirabilis; assay: Antibacterial activity against Proteus mirabilis at […] degC measured after 24 hr by microdilution method; type: functional; outline: as §2

| Structure (SMILES) | MFC [1] | MIC [1] | MFC [2] | MIC [2] | MIC [3] | MBC [4] | MIC [5] | MBC [6] | MBC [7] | MFC [8] | MIC [8] | MIC [9] | MFC [10] | MIC [10] | MBC [11] | MBC [12] | MFC [13] | MIC [13] | MFC [14] | MIC [14] | further results |
| --- | --- | --- | --- | --- | --- | --- | --- | --- | --- | --- | --- | --- | --- | --- | --- | --- | --- | --- | --- | --- | --- |
| COc1cc(Cc2nnc(Nc3ccccc3)s2)c(S(=O)(=O)N2CCCC2)cc1OC | 43.4 µM (≈ 20 µg/mL) | 21.7 µM (≈ 9.99 µg/mL) | 43.4 µM (≈ 20 µg/mL) | 21.7 µM (≈ 9.99 µg/mL) | 21.7 µM (≈ 9.99 µg/mL) | 21.7 µM (≈ 9.99 µg/mL) | 10.9 µM (≈ 5.02 µg/mL) | 43.4 µM (≈ 20 µg/mL) | 21.7 µM (≈ 9.99 µg/mL) | 21.7 µM (≈ 9.99 µg/mL) | 10.9 µM (≈ 5.02 µg/mL) | 10.9 µM (≈ 5.02 µg/mL) | 43.4 µM (≈ 20 µg/mL) | 21.7 µM (≈ 9.99 µg/mL) | 43.4 µM (≈ 20 µg/mL) | 43.4 µM (≈ 20 µg/mL) | 43.4 µM (≈ 20 µg/mL) | 21.7 µM (≈ 9.99 µg/mL) | 43.4 µM (≈ 20 µg/mL) | 21.7 µM (≈ 9.99 µg/mL) | MIC [15]: 21.7 µM (≈ 9.99 µg/mL); MFC [16]: 43.4 µM (≈ 20 µg/mL); MIC [16]: 21.7 µM (≈ 9.99 µg/mL); MBC [17]: 43.4 µM (≈ 20 µg/mL); MBC [18]: 21.7 µM (≈ 9.99 µg/mL); MBC [19]: 43.4 µM (≈ 20 µg/mL); MIC [20]: 10.9 µM (≈ 5.02 µg/mL); MFC [21]: 21.7 µM (≈ 9.99 µg/mL); MIC [21]: 10.9 µM (≈ 5.02 µg/mL); MIC [22]: 21.7 µM (≈ 9.99 µg/mL); MIC [23]: 21.7 µM (≈ 9.99 µg/mL); MIC [24]: 21.7 µM (≈ 9.99 µg/mL) |
| COc1cc(Cc2nnc(Nc3ccc(Cl)cc3)s2)c(S(=O)(=O)N2CCN(C)CC2)cc1OC | 38.2 µM (≈ 20 µg/mL) | 19.1 µM (≈ 10 µg/mL) | 38.2 µM (≈ 20 µg/mL) | 19.1 µM (≈ 10 µg/mL) | 19.1 µM (≈ 10 µg/mL) | 38.2 µM (≈ 20 µg/mL) | 19.1 µM (≈ 10 µg/mL) | 76.4 µM (≈ 40 µg/mL) | 38.2 µM (≈ 20 µg/mL) | 19.1 µM (≈ 10 µg/mL) | 9.6 µM (≈ 5.03 µg/mL) | 9.6 µM (≈ 5.03 µg/mL) | 38.2 µM (≈ 20 µg/mL) | 38.2 µM (≈ 20 µg/mL) | 76.4 µM (≈ 40 µg/mL) | 76.4 µM (≈ 40 µg/mL) | 38.2 µM (≈ 20 µg/mL) | 19.1 µM (≈ 10 µg/mL) | 38.2 µM (≈ 20 µg/mL) | 19.1 µM (≈ 10 µg/mL) | MIC [15]: 19.1 µM (≈ 10 µg/mL); MFC [16]: 38.2 µM (≈ 20 µg/mL); MIC [16]: 9.6 µM (≈ 5.03 µg/mL); MBC [17]: 76.4 µM (≈ 40 µg/mL); MBC [18]: 19.1 µM (≈ 10 µg/mL); MBC [19]: 76.4 µM (≈ 40 µg/mL); MIC [20]: 9.6 µM (≈ 5.03 µg/mL); MFC [21]: 19.1 µM (≈ 10 µg/mL); MIC [21]: 9.6 µM (≈ 5.03 µg/mL); MIC [22]: 38.2 µM (≈ 20 µg/mL); MIC [23]: 19.1 µM (≈ 10 µg/mL); MIC [24]: 38.2 µM (≈ 20 µg/mL) |
| COc1cc(Cc2nnc(Nc3ccc([N+](=O)[O-])cc3)s2)c(S(=O)(=O)N(C)C)cc1OC | 20.9 µM (≈ 10 µg/mL) | 10.5 µM (≈ 5.04 µg/mL) | 41.8 µM (≈ 20 µg/mL) | 20.9 µM (≈ 10 µg/mL) | 41.8 µM (≈ 20 µg/mL) | 20.9 µM (≈ 10 µg/mL) | 10.5 µM (≈ 5.04 µg/mL) | 83.6 µM (≈ 40.1 µg/mL) | 20.9 µM (≈ 10 µg/mL) | 20.9 µM (≈ 10 µg/mL) | 10.5 µM (≈ 5.04 µg/mL) | 10.5 µM (≈ 5.04 µg/mL) | 41.8 µM (≈ 20 µg/mL) | 20.9 µM (≈ 10 µg/mL) | 83.6 µM (≈ 40.1 µg/mL) | 41.8 µM (≈ 20 µg/mL) | 41.8 µM (≈ 20 µg/mL) | 10.9 µM (≈ 5.23 µg/mL) | 41.8 µM (≈ 20 µg/mL) | 20.9 µM (≈ 10 µg/mL) | MIC [15]: 15.7 µM (≈ 7.53 µg/mL); MFC [16]: 41.8 µM (≈ 20 µg/mL); MIC [16]: 20.9 µM (≈ 10 µg/mL); MBC [17]: 83.6 µM (≈ 40.1 µg/mL); MBC [18]: 83.6 µM (≈ 40.1 µg/mL); MBC [19]: 83.6 µM (≈ 40.1 µg/mL); MIC [20]: 20.9 µM (≈ 10 µg/mL); MFC [21]: 20.9 µM (≈ 10 µg/mL); MIC [21]: 10.5 µM (≈ 5.04 µg/mL); MIC [22]: 41.8 µM (≈ 20 µg/mL); MIC [23]: 20.9 µM (≈ 10 µg/mL); MIC [24]: 41.8 µM (≈ 20 µg/mL) |
